# Published values gathered from unrelated publications.
# Compare with care: the assays were run in different laboratories.
# Target: Homeodomain-interacting protein kinase 1 (HIPK1, Homo sapiens, UniProt Q86Z02)
SMILES,observed,mode,method,concentration,quantity,result
Nc1ncc(-c2nc(N3CCOCC3)nc(N3CCOCC3)n2)c(C(F)F)n1,binding,,competition with immobilised ligand,10 µM,remaining binding,69%
Cc1nn(C)cc1-c1nc2c(N3CCN(Cc4ccc(Cl)cc4)CC3)c(Cl)cnc2[nH]1,binding,,competition with immobilised ligand,1 µM,remaining binding,66%
Cn1cc(-c2cc(F)cc(N3CCn4c(cc5c4CCCC5)C3=O)c2CO)cc(Nc2ccc(N3CCN(C4COC4)CC3)cn2)c1=O,enzyme activity,inhibitor,,0.1 µM,inhibition,5%
CC(C)(C)c1cc(C=C(C#N)C#N)cc(Br)c1O,enzyme activity,inhibitor,,0.5 µM,remaining activity,104%
Cn1cc(-c2cccc(N3CCc4c(sc5c4CC(C)(C)C5)C3=O)c2CO)cc(Nc2ccncn2)c1=O,enzyme activity,inhibitor,,1 µM,inhibition,-2%
O=c1[nH]c2ccccc2n1C1CCN(Cc2ccc(-c3[nH]c4cc5ncnc5cc4nc3-c3ccccc3)cc2)CC1,cell-free assay,,,0.5 µM,remaining signal,106%
COc1ncccc1-c1cnn2ccc(N3CCN(C(=O)OC(C)C)CC3)nc12,binding,,competition with immobilised ligand,1 µM,remaining binding,92%
Cn1cncc1[C@@](O)(COc1ccc(C#N)cc1-c1ccc(OC(F)(F)F)cc1)c1ccc(C#N)cc1,cell-free assay,,competition with immobilised ligand,1 µM,remaining binding,79%
